Laboratory results from ChEMBL document CHEMBL2385003, “Oleuropein protects against dextran sodium sulfate-induced chronic colitis in mice” (J Nat Prod, 2013).
Activity calls are given as the source filed them. No cut-off for these calls is given here.

Key:
[1] = Antiproliferative activity against rat IEC-18 cells at 10 uM after 24 hrs by MTT assay; assay type: cell-based; conditions: iec-18, 24 h
[2] = Wound healing activity in rat IEC-18 cells assessed as reduction of cell migration at 10 uM after 24 hrs relative to control; assay type: functional; parameters: scale not given: the % may be the effect or the level left
In short: (§1)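 Confluent IEC-18 cells (from 2.5 × 10^5 cells/mL seeding) were moved to 0.5% FBS DMEM and scraped. They were then treated with test substance at 10 and 100 μM, or dexamethasone 10 μM. Migration was counted blind as cells crossing the wound border in a defined area from 0 to 24 h, using photomicrographs at 200×. n = 10.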

[3] = test system: Mus musculus; assay: Antiinflammatory activity in C57BL/6 mouse DSS-induced chronic colitis model assessed as downregulation of p38 MAPK phosphorylation in colon at 500 mg/kg/day administered through diet for 4 weeks measured after 56 days by Western blot analysis relative to DSS-treated mouse; assay type: functional
[4] = test system: Mus musculus; assay: Antiinflammatory activity in C57BL/6 mouse DSS-induced chronic colitis model assessed as leukocyte infiltration into mucosal tissue at 500 mg/kg/day administered through diet for total of 4 weeks for alternative weeks with water measured after 56 days by hematoxylin-eosin staining; assay type: functional, organism-based
[5] = test system: Mus musculus; assay: Antiinflammatory activity in C57BL/6 mouse DSS-induced chronic colitis model assessed as inhibition of IL-6 production in colon at 500 mg/kg/day administered through diet for total of 4 weeks for alternative weeks with water measured after 56 days by ELISA relative to DSS-treated mouse; assay type: functional; conditions: C57BL/6, Colon
In short: (§2)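 Mice were female C57BL/6 on the chronic DSS schedule: 1% DSS in cycles 1–2, 2% in cycles 3–4, each cycle 7 days DSS then 7 days water. Diet carried 0.25% test substance for 56 days. Colon powder was suspended 20% w/v in PBS/0.1% NP-40, sonicated and spun at 20000g. IL-6, IL-1β and IL-10 were measured in supernatants by ELISA as pg/mL per mg protein. Mean ± SEM, n = 7.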

[6] = test system: Mus musculus; assay: Antiinflammatory activity in C57BL/6 mouse DSS-induced chronic colitis model assessed as reduction of colon weight to length ratio at 500 mg/kg/day administered through diet for total of 4 weeks for alternative weeks with water measured after 56 days; assay type: functional, organism-based
In short: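 Female C57BL/6 mice received four DSS cycles: 7 days DSS in drinking water (1%, then 2% in cycles 3–4) followed by 7 days water. Diet contained 0.25% test substance, about 500 mg/kg/day. At day 56, colons were removed, rinsed in cold PBS, blotted, weighed and measured to give weight/length (mg/cm). n = 10.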

[7] = test system: Mus musculus; assay: Toxicity in C57BL/6 mouse assessed as effect on viability at 500 mg/kg/day administered through diet for total of 4 weeks for alternative weeks with water measured after 56 days; assay type: organism-based; conditions: in vivo, 1344 h
[8] = test system: Mus musculus; assay: Antiinflammatory activity in C57BL/6 mouse DSS-induced chronic colitis model assessed as effect on NFkappaB pathway in colon at 500 mg/kg/day administered through diet for total of 4 weeks for alternative weeks with water measured after 56 days by Western blot analysis; assay type: functional, organism-based
[9] = Wound healing activity in rat IEC-18 cells assessed as induction of wound closure at 10 uM after 24 hrs relative to dexamethasone; assay type: functional; in short: as §1
[10] = test system: IEC-18; assay: Inhibition of LPS-induced p38 MAPK phosphorylation in rat IEC-18 cells at 100 uM incubated for 1 hr prior to LPS challenge measured after 30 mins by Western blot analysis; assay type: cell-based
In short: (§3)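 IEC-18 cells were seeded at 2.5 × 10^5 cells/mL in DMEM with 5% FBS; after 24 h the medium was switched to 0.5% FBS. Cells were pretreated 1 h with test substance at 100 μM (SB 203580 10 μM as reference), then given LPS 1 μg/mL. Phospho-p38 was read at 30 min and COX-2 at 24 h by Western blot (25 μg protein, 1:1000 antibodies, β-actin normalized). n = 6.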

[11] = test system: Mus musculus; assay: Antiinflammatory activity in C57BL/6 mouse DSS-induced chronic colitis model assessed as prevention of body weight loss at 500 mg/kg/day administered through diet for total of 4 weeks for alternative weeks with water measured after 56 days; assay type: functional, organism-based
[12] = test system: Mus musculus; assay: Antiinflammatory activity in C57BL/6 mouse DSS-induced chronic colitis model assessed as decrease in N-acetylglucosaminidase activity measured reduction of macrophage accumulation in colon at 500 mg/kg/day administered through diet for total of 4 weeks for alternative weeks with water measured after 56 days by spectrophotometric analysis relative to DSS-treated mouse; assay type: functional; parameters: scale not given: the % may be the effect or the level left
In short: (§4)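 Female C57BL/6 mice, 6−8 weeks, 18−20 g. Four DSS cycles in drinking water (1% in cycles 1–2, 2% in cycles 3–4; each 7 days DSS, then 7 days water). Diet held 0.25% test substance (about 500 mg/kg/day). Colons taken at day 56 and homogenized in 80 mM phosphate pH 5.4 with 0.5% HTAB. MPO read with TMB/H2O2, 37 °C 3 min, 630 nm. EPO read with o-phenylenediamine/H2O2, 2 min room temperature, 490 nm. NAG read with 4-nitrophenyl N-acetyl-β-D-glucosaminide, 37 °C 5 min, 405 nm. Mean ± SEM, n = 7.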

[13] = test system: IEC-18; assay: Inhibition of p38 MAPK-induced COX-2 expression in rat IEC-18 cells at 100 uM incubated for 1 hr prior to LPS challenge measured after 24 hrs by Western blot analysis; assay type: cell-based; in short: as §3
[14] = test system: Mus musculus; assay: Antiinflammatory activity in C57BL/6 mouse DSS-induced chronic colitis model assessed as reduction of edema at 500 mg/kg/day administered through diet for total of 4 weeks for alternative weeks with water measured after 56 days by hematoxylin-eosin staining; assay type: functional, organism-based
[15] = test system: Mus musculus; assay: Antiinflammatory activity in C57BL/6 mouse DSS-induced chronic colitis model assessed as inhibition of IL-1beta production in colon at 500 mg/kg/day administered through diet for total of 4 weeks for alternative weeks with water measured after 56 days by ELISA relative to DSS-treated mouse; assay type: functional; conditions: C57BL/6, Colon; in short: as §2
[16] = test system: Mus musculus; assay: Antiinflammatory activity in C57BL/6 mouse DSS-induced chronic colitis model assessed as up regulation of annexin A1 mRNA expression in colon at 500 mg/kg/day administered through diet for total of 4 weeks for alternative weeks with water measured after 56 days by RT-PCR analysis relative to DSS-treated control; assay type: functional
In short: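 Female C57BL/6 mice (6−8 weeks, 18−20 g) got four cycles of 7 days DSS in drinking water (1% cycles 1–2, 2% cycles 3–4) then 7 days water, with diet at 0.25% test agent throughout. Colons were taken at day 56. cDNA from 500 ng RNA was amplified with annexin A1 primers (25 cycles: 94/60/72 °C, 1 min each) and run on 2% agarose gel.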

[17] = test system: Mus musculus; assay: Antiinflammatory activity in C57BL/6 mouse DSS-induced chronic colitis model assessed as downregulation of COX-2 expression in colon at 500 mg/kg/day administered through diet for total of 4 weeks for alternative weeks with water measured after 56 days by Western blot analysis relative to DSS-treated mouse; assay type: functional
[18] = test system: Mus musculus; assay: Antiinflammatory activity in C57BL/6 mouse DSS-induced chronic colitis model assessed as reduction of stool consistency at 500 mg/kg/day administered through diet for total of 4 weeks for alternative weeks with water measured after 56 days; assay type: functional, organism-based
In short: (§5)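 Mice and schedule as in the chronic DSS model: four 7-day DSS cycles (1%, 1%, 2%, 2%), each followed by 7 days water, with a diet containing 0.25% test substance. At day 56, stool consistency (normal, loose, diarrhea) and gross rectal bleeding (visible fecal blood, anal examination) were scored within the DAI. n = 10.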

[19] = test system: Mus musculus; assay: Antiinflammatory activity in C57BL/6 mouse DSS-induced chronic colitis model assessed as decrease in myeloperoxidase activity measured reduction of neutrophil accumulation in colon at 500 mg/kg/day administered through diet for total of 4 weeks for alternative weeks with water measured after 56 days by spectrophotometric analysis relative to DSS-treated mouse; assay type: functional; parameters: scale not given: the % may be the effect or the level left; in short: as §4
[20] = test system: Mus musculus; assay: Antiinflammatory activity in C57BL/6 mouse DSS-induced chronic colitis model assessed as reduction of mucosal injury at 500 mg/kg/day administered through diet for total of 4 weeks for alternative weeks with water measured after 56 days by hematoxylin-eosin staining; assay type: functional, organism-based
[21] = Antiproliferative activity against rat IEC-18 cells at 10 to 100 uM after 24 hrs by MTT assay; assay type: cell-based; conditions: iec-18, 24 h
In short: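 IEC-18 rat epithelial cells (passages 18–22) were seeded at 2.5 × 10^5 cells/mL in DMEM (4.5 g/L glucose, 5% FBS). After 24 h the medium was switched to 0.5% FBS and test substance was added at 10 and 100 μM, with dexamethasone 10 μM as reference. Proliferation was read by MTT at 24 h. n = 10.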

[22] = test system: Mus musculus; assay: Antiinflammatory activity in C57BL/6 mouse DSS-induced chronic colitis model assessed as decrease in eosinophil peroxidase activity measured reduction of eosinophil accumulation in colon at 500 mg/kg/day administered through diet for total of 4 weeks for alternative weeks with water measured after 56 days by spectrophotometric analysis relative to DSS-treated mouse; assay type: functional; parameters: scale not given: the % may be the effect or the level left; in short: as §4
[23] = Wound healing activity in rat IEC-18 cells assessed as induction of wound closure at 100 uM after 24 hrs relative to dexamethasone; assay type: functional; in short: as §1
[24] = test system: Mus musculus; assay: Antiinflammatory activity in C57BL/6 mouse DSS-induced chronic colitis model assessed as reduction of rectal bleeding at 500 mg/kg/day administered through diet for total of 4 weeks for alternative weeks with water measured after 56 days; assay type: functional, organism-based; in short: as §5
[25] = test system: Mus musculus; assay: Antiinflammatory activity in C57BL/6 mouse DSS-induced chronic colitis model assessed as induction of IL-10 production in colon at 500 mg/kg/day administered through diet for total of 4 weeks for alternative weeks with water measured after 56 days by ELISA relative to DSS-treated mouse; assay type: functional; conditions: C57BL/6, Colon; in short: as §2
[26] = test system: Mus musculus; assay: Antiinflammatory activity in C57BL/6 mouse DSS-induced chronic colitis model assessed as downregulation of iNOS expression in colon at 500 mg/kg/day administered through diet for total of 4 weeks for alternative weeks with water measured after 56 days by Western blot analysis relative to DSS-treated mouse; assay type: functional
[27] = test system: Mus musculus; assay: Antiinflammatory activity in C57BL/6 mouse DSS-induced chronic colitis model assessed as decrease in severity of progressive chronic injury at 500 mg/kg/day administered through diet for total of 4 weeks for alternative weeks with water measured after 56 days; assay type: functional, organism-based
[28] = test system: IEC-18; assay: Inhibition of p38 MAPK-induced COX-2 expression in rat IEC-18 cells at 10 uM incubated for 1 hr prior to LPS challenge measured after 24 hrs by Western blot analysis; assay type: cell-based
In short: (§6)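 IEC-18 rat intestinal epithelial cells were seeded at 2.5 × 10^5 cells/mL in DMEM (4.5 g/L glucose, 5% FBS) at 37 °C and 5% CO2. After 24 h the medium was switched to 0.5% FBS. Cells were pretreated with compound for 1 h, then stimulated with LPS 1 μg/mL: 30 min for phospho-p38 and 24 h for COX-2. Cytosolic protein (25 μg) was run on Western blots. Each result is the mean of at least three independent experiments.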

[29] = test system: IEC-18; assay: Inhibition of LPS-induced p38 MAPK phosphorylation in rat IEC-18 cells at 10 uM incubated for 1 hr prior to LPS challenge measured after 30 mins by Western blot analysis; assay type: cell-based; in short: as §6

C[C@@H]1C[C@H]2[C@@H]3CCC4=CC(=O)C=C[C@]4(C)[C@@]3(F)[C@@H](O)C[C@]2(C)[C@@]1(O)C(=O)CO [DEXAMETHASONE]
Activity [1]: Non-toxic
Activity [2]: 20%

C/C=C1/[C@H](O[C@@H]2O[C@H](CO)[C@@H](O)[C@H](O)[C@H]2O)OC=C(C(=O)OC)[C@H]1CC(=O)OCCc1ccc(O)c(O)c1 [OLEUROPEIN]
Activity [3]: <=65%
Activity [4]: Active
inhibition in vivo at 500 mg/kg/day [5]: 37%
Activity [6]: Active
Activity [7]: Non-toxic
Activity [8]: inactive
Activity [9]: 57%
inhibition [10]: Active
Activity [11]: Active
Activity [12]: 42%
inhibition [13]: 83%
Activity [14]: Active
inhibition in vivo at 500 mg/kg/day [15]: 25%
fold change (FC) [16]: 46
Activity [17]: 68%
Activity [18]: Active
Activity [19]: 36%
Activity [20]: Active
Activity [21]: Non-toxic
Activity [22]: 46%
Activity [23]: 80%
Activity [24]: Active
induction in vivo at 500 mg/kg/day [25]: 34%
Activity [26]: 58%
Activity [27]: Active

C[S+]([O-])c1ccc(-c2nc(-c3ccc(F)cc3)c(-c3ccncc3)[nH]2)cc1 (centres undefined)
inhibition [28]: 70%
inhibition [29]: Active
